Data set [1] is described as follows: folding enthalpy; higher = less favourable; fluorescence melt of hairpins on a sequencing array, two-state fit. The settings on record: sodium 0.088 M. In short, it runs like this: (§1)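 Two-state fits, bootstrapped, provided melting temperature and folding enthalpy from Cy3 fluorescence normalised to pre-quench Cy3 and to control constructs. Library hairpins with annealed Cy3 and quencher oligos were imaged on a sequenced MiSeq flow cell in 50 mM Na-HEPES pH 8.0, 25 mM NaCl, at 2.5 °C intervals up to 60 °C. Four replicates were combined with inverse-variance weighting. A 9.35 °C upward shift was applied to fitted temperatures to match UV melts.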

Data set [2] is described as follows: melting temperature; fluorescence melt of hairpins on a sequencing array, two-state fit, raised by 9.35 °C to match UV melts. The settings on record: sodium 0.088 M. In short, it runs like this: as §1

With GATCCGGCTACGGATC ((((((....)))))), the folding enthalpy in data set [1] is -40.2 kcal/mol. Also, in data set [2], the Tm came out at 67.8 °C.

On to GATCCGGCTGCGGATC ((((((....)))))), for which the folding enthalpy in data set [1] was -38.4 kcal/mol. The Tm in data set [2] was determined as 61 °C.

For GATCCGGGAAACCAGATC ((((.((....)).)))), the folding enthalpy in data set [1] was -27.8 kcal/mol. In addition, in data set [2], the Tm came out at 35.6 °C.

For GATCCGGGAAACCGGGTC ((.((((....)))).)), the folding enthalpy in data set [1] is -41.6 kcal/mol. Moreover, the Tm in data set [2] was found to be 54.5 °C.

Regarding GATCCGGGACGGATC ((((((...)))))), the folding enthalpy in data set [1] was -37.1 kcal/mol. Also, in data set [2], the Tm turned out to be 68.9 °C.

Take GATCCGGGATCGGATC ((((((....)))))): in data set [1], the folding enthalpy is -40.1 kcal/mol. The Tm in data set [2] was 61.9 °C.

With GATCCGGGCGCGGATC ((((((....)))))), the folding enthalpy in data set [1] was -39 kcal/mol. Also, the Tm in data set [2] is 59.8 °C.

In the case of GATCCGGTATCGGATC ((((((....)))))), the folding enthalpy in data set [1] was -42.5 kcal/mol. Also, the Tm in data set [2] amounted to 63.5 °C.

As for GATCCGGTCACGGATC ((((((....)))))), the folding enthalpy in data set [1] is -34.7 kcal/mol. The Tm in data set [2] is 69.3 °C.

With GATCCGGTGCCGGATC ((((((....)))))), the folding enthalpy in data set [1] was -59.2 kcal/mol. Also, the Tm in data set [2] is 58 °C.

Consider GATCCGTAACGGATC ((((((...)))))), for which the folding enthalpy in data set [1] was -34.1 kcal/mol. In data set [2], the Tm was 57.6 °C.

With GATCCGTACACGGATC ((((((....)))))), the folding enthalpy in data set [1] is -43.2 kcal/mol. Further, the Tm in data set [2] was found to be 61.2 °C.

Take GATCCGTACCCGGATC ((((((....)))))): the folding enthalpy in data set [1] was -39 kcal/mol. The Tm in data set [2] worked out at 56.4 °C.

As for GATCCGTAGCCGGATC ((((((....)))))), the folding enthalpy in data set [1] is -47.9 kcal/mol. In addition, the Tm in data set [2] came out at 56.1 °C.

Consider GATCCGTCATCGGATC ((((((....)))))), for which, in data set [1], the folding enthalpy was -39 kcal/mol. Also, in data set [2], the Tm was 59.3 °C.

Regarding GATCCGTCCCGGATC ((((((...)))))), the folding enthalpy in data set [1] was -39.4 kcal/mol. Also, the Tm in data set [2] worked out at 61 °C.

For the sequence GATCCGTCTACGGATC ((((((....)))))), the folding enthalpy in data set [1] was -45.5 kcal/mol. Also, the Tm in data set [2] was 63.7 °C.

Consider GATCCGTCTGCGGATC ((((((....)))))), for which the folding enthalpy in data set [1] is -44.5 kcal/mol. In addition, the Tm in data set [2] is 61.1 °C.

With GATCCGTGCCGGATC ((((((...)))))), in data set [1], the folding enthalpy is -44.5 kcal/mol. Also, in data set [2], the Tm turned out to be 57.9 °C.

In the case of GATCCGTGGACGGATC ((((((....)))))), the folding enthalpy in data set [1] was -41 kcal/mol. The Tm in data set [2] was 62.9 °C.

GATCCGTGGGCGGATC ((((((....)))))): the folding enthalpy in data set [1] was -30.1 kcal/mol. Moreover, the Tm in data set [2] amounted to 66.1 °C.

GATCCGTGTCCGGATC ((((((....)))))): in data set [1], the folding enthalpy is -34 kcal/mol. The Tm in data set [2] is 57.5 °C.

With GATCCGTTCACGGATC ((((((....)))))), the folding enthalpy in data set [1] was -51 kcal/mol. The Tm in data set [2] turned out to be 67.4 °C.

As to GATCCGTTGCGGATC ((((((...)))))), in data set [1], the folding enthalpy is -43 kcal/mol. The Tm in data set [2] turned out to be 57.3 °C.

As for GATCCTAAATAGGATC ((((((....)))))), in data set [1], the folding enthalpy was -35.8 kcal/mol. In data set [2], the Tm amounted to 49.2 °C.

For the sequence GATCCTAACGAGGATC ((((((....)))))), the folding enthalpy in data set [1] is -44.8 kcal/mol. For the same sequence, the Tm in data set [2] came out at 50.6 °C.

With GATCCTAAGAAGGATC ((((((....)))))), the folding enthalpy in data set [1] is -35.3 kcal/mol. In data set [2], the Tm turned out to be 48 °C.

With GATCCTAAGAGGATC ((((((...)))))), the folding enthalpy in data set [1] is -29.6 kcal/mol. Besides, in data set [2], the Tm is 53.8 °C.

GATCCTAATAGGATC ((((((...)))))): the folding enthalpy in data set [1] was -27.7 kcal/mol. Also, in data set [2], the Tm was 51.9 °C.

As for GATCCTACATAGGATC ((((((....)))))), the folding enthalpy in data set [1] is -35.5 kcal/mol. Further, the Tm in data set [2] stood at 52.8 °C.

In the case of GATCCTACGAGGATC ((((((...)))))), the folding enthalpy in data set [1] is -29.5 kcal/mol. Besides, in data set [2], the Tm was determined as 53.4 °C.

Values taken from the array DNA melting data of Ke et al. (doi:10.1101/2024.01.08.574731).
